Where a name gives a salt, the structure may show the parent alone.
What was measured:
Assay type in all cases: functional
[1] = Cytotoxicity against human NSCLC cells after 48 hrs
Summary of the method: (§1)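 NCI 60-line panel. Compounds were dissolved in DMSO and tested at five 10-fold dilutions, the highest 10^-4 M (10^-3 M where footnoted), over 48 h of incubation. The readouts were GI50, TGI and LC50 in μM, with the panel mean also given. Only compounds passing a 10^-5 M single-dose prescreen were tested; some were repeated and averaged over two experiments.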

[2] = Cytotoxicity against human leukemia cells after 48 hrs; settings: for GI50 / TGI: Leukemia cell; summary of the method: as §1
[3] = Cytotoxicity against human renal cancer cells after 48 hrs; settings: Cancer cell lines; summary of the method: as §1
[4] = Cytotoxicity against human colon cancer cells after 48 hrs; settings: Cancer cell lines; for CC50: read-out: LC50 (the source's name); summary of the method: as §1
[5] = Cytotoxicity against human ovarian cancer cells after 48 hrs; settings: Cancer cell lines; summary of the method: as §1
[6] = Cytotoxicity against human prostate cancer cells after 48 hrs; settings: Cancer cell lines; for CC50: read-out: LC50 (the source's name); summary of the method: as §1
[7] = Cytotoxicity against human CNS cancer cells after 48 hrs; settings: Cancer cell lines; for CC50: read-out: LC50 (the source's name); summary of the method: as §1
[8] = Cytotoxicity against human breast cancer cells after 48 hrs; settings: Cancer cell lines; for CC50: read-out: LC50 (the source's name); summary of the method: as §1
[9] = Cytotoxicity against human melanoma cells after 48 hrs; settings: Melanoma cell; summary of the method: as §1

SMILES | GI50 [1] [µM] | TGI [1] [µM] | GI50 [2] [µM] | TGI [2] [µM] | GI50 [3] [µM] | TGI [3] [µM] | GI50 [4] [µM] | TGI [4] [µM] | CC50 [4] [µM] | GI50 [5] [µM] | LC50 [5] [µM] | TGI [5] [µM] | GI50 [6] [µM] | TGI [6] [µM] | GI50 [7] [µM] | TGI [7] [µM] | GI50 [8] [µM] | TGI [8] [µM] | GI50 [9] [µM] | TGI [9] [µM] | also measured
COc1c(/C=C2/C(=O)Nc3ccccc32)c2ccccc2n1-c1ccccc1 | 2.14 | 8.32 | 0.52 | 2.63 | 1.12 | 4.07 | 1.05 | 3.24 | 7.94 | 1.38 | 15.8 | 4.07 | 1.12 | 3.47 | 2.19 | 8.51 | 1.23 | 4.47 | 1.48 | 3.98 | LC50 [1]: 27.5 µM; LC50 (concentration giving 50% net cell kill) [2]: 50.1 µM; LC50 [3]: 13.2 µM; CC50 [6]: 19.1 µM; CC50 [7]: 30.9 µM; CC50 [8]: 27.5 µM; LC50 [9]: 10.5 µM
CC[C@]1(O)C[C@H]2CN(CCc3c([nH]c4ccccc34)[C@@](C(=O)OC)(c3cc4c(cc3OC)N(C=O)[C@H]3[C@@](O)(C(=O)OC)[C@H](OC(C)=O)[C@]5(CC)C=CCN6CC[C@]43[C@@H]65)C2)C1 [VINCRISTINE SULFATE] | 0.25 |  | 0.1 |  | 0.32 |  | 0.1 |  |  | 0.32 |  |  | 0.13 |  | 0.13 |  | 0.32 |  | 0.16 |  | 
O=C1Nc2ccc(O)cc2/C1=C\c1c(Cl)n(CCc2ccccc2)c2ccccc12 | 7.08 | 50.1 | 3.39 | 77.6 | 9.33 | 55 | 9.77 | 33.9 | 72.4 | 9.12 | 95.5 | 64.6 | 6.76 | 47.9 | 10.5 | 52.5 | 3.98 | 25.1 | 7.08 | 28.2 | LC50 [3]: 95.5 µM; CC50 [7]: 95.5 µM; LC50 [9]: 74.1 µM
O=C1/C(=C/c2c(Cl)[nH]c3ccccc23)c2ccccc2N1Cc1ccccc1 | 6.61 | 85.1 | 2.95 | 21.4 | 5.25 | 77.6 | 4.17 | 79.4 |  | 9.12 |  | 79.4 | 6.17 |  | 4.9 | 69.2 | 4.17 | 56.2 | 5.13 | 61.7 | 
COc1cc2c(/C=C3/C(=O)Nc4ccc(O)cc43)c(Cl)n(Cc3cc(OC)c(OC)c(OC)c3)c2cc1C | 2.4 | 32.4 | 1.41 | 18.6 | 2.75 | 33.1 | 2.29 | 49 |  | 2.34 |  | 43.6 | 2.29 | 50.1 | 2.04 | 34.7 | 1.41 | 34.7 | 1.45 | 11.5 | 
O=C1Nc2ccccc2/C1=C\c1c(Cl)n(Cc2ccccc2)c2ccccc12 | 14.8 | 57.5 | 3.63 | 21.4 | 20.4 | 70.8 | 19.9 | 60.3 | 95.5 | 20.9 | 95.5 | 66.1 | 20.4 | 55 | 16.6 | 47.9 | 12.9 | 64.6 | 8.91 | 32.4 | LC50 (concentration giving 50% net cell kill) [2]: 75.9 µM; CC50 [7]: 93.3 µM; LC50 [9]: 87.1 µM
COc1ccc2c(c1)/C(=C\c1c(Cl)n(C/C=C/c3ccccc3)c3ccccc13)C(=O)N2 | 2.24 | 37.1 | 2 |  | 1.91 | 30.2 | 1.32 | 21.9 |  | 2.09 |  | 41.7 | 2.09 | 16.2 | 2.04 |  | 1.86 | 36.3 | 2.4 | 38.9 | 
COc1cc2c(c(OC)c1OC)/C(=C\c1c(Cl)[nH]c3ccccc13)C(=O)N2 | 1.86 | 9.12 | 0.55 | 7.08 | 1.35 | 5.37 | 1.29 | 4.27 | 18.2 | 1.51 | 77.6 | 9.77 | 1.17 | 5.5 | 1.58 | 6.31 | 1.62 | 8.13 | 1.86 | 6.61 | LC50 [1]: 67.6 µM; LC50 (concentration giving 50% net cell kill) [2]: 42.7 µM; LC50 [3]: 36.3 µM; CC50 [7]: 35.5 µM; CC50 [8]: 66.1 µM; LC50 [9]: 30.9 µM
COc1ccc2c(c1)/C(=C\c1c(OC)n(-c3ccccc3)c3ccccc13)C(=O)N2 | 2.51 | 17.4 | 0.76 | 4.47 | 2.29 | 17.4 | 1.74 | 11 | 42.7 | 2 | 66.1 | 17.4 | 2.63 | 13.2 | 0.98 | 9.55 | 0.63 | 7.24 | 2.4 | 17 | LC50 [1]: 63.1 µM; LC50 (concentration giving 50% net cell kill) [2]: 58.9 µM; LC50 [3]: 63.1 µM; CC50 [6]: 52.5 µM; CC50 [7]: 38.9 µM; CC50 [8]: 47.9 µM; LC50 [9]: 50.1 µM
COc1cc2c(/C=C3/C(=O)Nc4cccc(Cl)c43)c(Cl)n(Cc3cc(OC)c(OC)c(OC)c3)c2cc1C | 3.24 | 12 | 2.45 | 14.1 | 3.24 | 11.8 | 2.88 | 10 | 51.3 | 3.98 | 66.1 | 22.9 | 1.91 | 5.13 | 3.02 | 12.6 | 2.95 | 15.1 | 2.88 | 8.91 | LC50 [1]: 47.9 µM; LC50 (concentration giving 50% net cell kill) [2]: 51.3 µM; LC50 [3]: 45.7 µM; CC50 [6]: 17.4 µM; CC50 [7]: 40.7 µM; CC50 [8]: 61.7 µM; LC50 [9]: 51.3 µM
O=C1Nc2ccc(Cl)cc2/C1=C\c1c(Cl)n(CCCc2ccccc2)c2ccccc12 | 2.24 | 8.91 | 2.88 | 81.3 | 1.86 | 9.77 | 1.95 | 5.62 | 19.1 | 2.45 | 60.3 | 23.4 | 2 | 6.46 | 2.82 | 10.2 | 2.19 | 9.12 | 2.04 | 5.75 | LC50 [1]: 28.8 µM; LC50 [3]: 17.8 µM; CC50 [6]: 34.7 µM; CC50 [7]: 50.1 µM; CC50 [8]: 42.7 µM; LC50 [9]: 35.5 µM
